Experimental data pooled from the literature.
Each line is one published result; the experiments were not run side by side.
Target: Homeodomain-interacting protein kinase 2 (HIPK2, Homo sapiens, UniProt Q9H2X6)

CC(C)(O)c1cncc(-c2nc3ccc(F)cc3n2C2CC2)c1
remaining binding (cell-free assay, competition with immobilised ligand; 1 µM): 100%

CNC(=O)[C@@H]1CC[C@@H](n2c(-c3ccc4cnccc4c3)nc3ccc(C(=O)NCc4cccc(C(N)=O)c4)cc32)C1
remaining binding (binding, competition with immobilised ligand; 1 µM): 100%

O=C(NCCCN1CCOCC1)c1ccc(Nc2ncc(Cl)c(-c3ccc(Cl)s3)n2)cc1
remaining binding (binding, competition with immobilised ligand; 1 µM): 8.9%

NS(=O)(=O)c1cc(NC(=O)C2(c3ccccc3Cl)CC2)ccc1Oc1cccc(Cl)c1
remaining binding (cell-free assay, competition with immobilised ligand; 1 µM): 88%

CCN1CCN(Cc2ccc(C(=O)Nc3ccc(C)c(Oc4ccc5c(c4)CC(=O)N5)c3)cc2C(F)(F)F)CC1
remaining binding (binding, competition with immobilised ligand; 1 µM): 100%

O=C(NCCCN1CCOCC1)c1ccc(Nc2nccc(-c3cc4ccccc4s3)n2)cc1
remaining binding (binding, competition with immobilised ligand; 1 µM): 34%

CN(CCCC(F)(F)F)c1nccc(-c2cnn3ncccc23)n1
remaining binding (binding; 1 µM): 100%

COc1ncc2cc3ccccc3nc2c1C#N
remaining binding (cell-free assay, competition with immobilised ligand; 5 µM): 98%

C=CC(=O)N1CCC(C(=O)NCC(=O)N2CCN(c3nc(-c4cnc(N)nc4C(F)F)nc(N4CCOCC4)n3)CC2)CC1
remaining binding (binding, competition with immobilised ligand; 1 µM): 83%

C[C@@H]1CCN(c2nccc(-c3cnn4ncccc34)n2)C1
remaining binding (binding; 1 µM): 61%

O=C(NCC1CCOCC1)c1n[nH]cc1NC(=O)c1c(F)cccc1F
remaining binding (binding, competition with immobilised ligand; 1 µM): 100%

CC1=C(C#N)[C@@H](c2ccc3[nH]nc(C)c3c2)C(C#N)=C(c2ccc(Cl)cc2)N1
remaining binding (cell-free assay, competition with immobilised ligand; 1 µM): 86.1%

O=C(c1ccc(Nc2ncc(Cl)c(-c3cc4ccccc4s3)n2)cc1)N1CCC(N2CCCC2)CC1
remaining binding (binding, competition with immobilised ligand; 1 µM): 0.2%

N[C@H]1CCN(c2nccc(-c3cnn4ncccc34)n2)C1
remaining binding (binding; 1 µM): 98%

CC(=O)Nc1c(C(C)=O)c(=O)n(C)c2nc(-c3ccc(Cl)cc3Cl)c(-c3ccc(Cl)cc3)cc12
remaining binding (cell-free assay, competition with immobilised ligand; 1 µM): 100%

COc1cnc(Nc2cccc(S(N)(=O)=O)c2)nc1N1CCN(c2ccccc2)C(=O)C1
remaining binding (binding, competition with immobilised ligand; 1 µM): 100%

CN(C)c1nccc(-c2cnc3ncccn23)n1
remaining binding (binding; 1 µM): 36%

c1cncc(-c2cccc(Nc3nccc(NC4CCCCC4)n3)c2)c1
remaining binding (binding, competition with immobilised ligand; 10 µM): 53%

CC1CCCN1c1nccc(-c2cnn3ncccc23)n1 (stereo not shown)
remaining binding (binding; 1 µM): 100%

Cn1nc(C(F)(F)F)cc1-c1cnc(N2CCc3cc(S(=O)(=O)Nc4c(F)cc(Cl)cc4F)cc(N4CCCC4=O)c32)nc1
remaining binding (cell-free assay, competition with immobilised ligand; 1 µM): 74%

Cc1cnn2ncc(-c3ccnc(N(C)C)n3)c2c1
remaining binding (binding; 1 µM): 63%

CN(C)C(=O)Cn1cc(-c2nc(C3(c4ccc(-c5cnc(N)nc5)cc4)CC3)no2)cn1
remaining binding (cell-free assay, competition with immobilised ligand; 1 µM): 94%
